Source: ChEMBL document CHEMBL4325889, “Natural products hybrids: 3,5,4'-Trimethoxystilbene-5,6,7-trimethoxyflavone chimeric analogs as potential cytotoxic agents against diverse human cancer cells” (Eur J Med Chem, 2019)

Key:
Format in all cases: functional
[1] = tested on: CCRF-CEM; experiment: Growth inhibition of human CCRF-CEM cells at 10 uM after 48 hrs by SRB assay relative to control; conditions: read-out: GI
Summary of the method: (§1)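 Screened at the National Cancer Institute by the standard NCI protocol using the sulforhodamine B assay, which measures cellular protein. Single dose of 10 µM. Result is percent growth inhibition; values above 100% mean cell number fell below the initial population. Values are the average of duplicates.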

[2] = tested on: HOP-62; experiment: Growth inhibition of human HOP62 cells at 10 uM after 48 hrs by SRB assay relative to control; conditions: HOP-62, 48 h, read-out: GI; summary of the method: as §1
[3] = tested on: MDA-MB-435; experiment: Growth inhibition of human MDA-MB-435 cells at 10 uM after 48 hrs by SRB assay relative to control; conditions: MDA-MB-435, 48 h, read-out: GI; summary of the method: as §1
[4] = tested on: SNB-75; experiment: Growth inhibition of human SNB75 cells at 10 uM after 48 hrs by SRB assay relative to control; conditions: SNB-75, 48 h, read-out: GI
Summary of the method: (§2)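 NCI screen against its human cancer cell line panel by the standard NCI protocol, SRB protein stain. Single dose of 10 μM. Percent growth inhibition versus control; values above 100% mean the cell population fell below the starting number. Each value is the mean of duplicates.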

[5] = tested on: MCF7; experiment: Growth inhibition of human MCF7 cells at 10 uM after 48 hrs by SRB assay relative to control; conditions: MCF7, 48 h, read-out: GI; summary of the method: as §1
[6] = tested on: K562; experiment: Growth inhibition of human K562 cells at 10 uM after 48 hrs by SRB assay relative to control; conditions: K562, 48 h, read-out: GI; summary of the method: as §1
[7] = tested on: HCC 2998; experiment: Growth inhibition of human HCC2998 cells at 10 uM after 48 hrs by SRB assay relative to control; conditions: HCC 2998, 48 h, read-out: GI; summary of the method: as §1
[8] = tested on: SK-MEL-28; experiment: Growth inhibition of human SK-MEL-28 cells at 10 uM after 48 hrs by SRB assay relative to control; conditions: SK-MEL-28, 48 h, read-out: GI; summary of the method: as §1
[9] = tested on: UACC-257; experiment: Growth inhibition of human UACC257 cells at 10 uM after 48 hrs by SRB assay relative to control; conditions: UACC-257, 48 h, read-out: GI; summary of the method: as §2
[10] = tested on: SNB-19; experiment: Growth inhibition of human SNB19 cells at 10 uM after 48 hrs by SRB assay relative to control; conditions: SNB-19, 48 h, read-out: GI; summary of the method: as §2
[11] = tested on: NCI-H23; experiment: Growth inhibition of human NCI-H23 cells at 10 uM after 48 hrs by SRB assay relative to control; conditions: NCI-H23, 48 h, read-out: GI; summary of the method: as §1
[12] = tested on: RPMI-8226; experiment: Growth inhibition of human RPMI8226 cells at 10 uM after 48 hrs by SRB assay relative to control; conditions: RPMI-8226, 48 h, read-out: GI; summary of the method: as §1
[13] = tested on: IGROV-1; experiment: Growth inhibition of human IGROV1 cells at 10 uM after 48 hrs by SRB assay relative to control; conditions: IGROV-1, 48 h, read-out: GI; summary of the method: as §1
[14] = tested on: SF-539; experiment: Growth inhibition of human SF539 cells at 10 uM after 48 hrs by SRB assay relative to control; conditions: SF-539, 48 h, read-out: GI; summary of the method: as §1
[15] = tested on: Malme-3M; experiment: Growth inhibition of human MALME-3M cells at 10 uM after 48 hrs by SRB assay relative to control; conditions: read-out: GI; summary of the method: as §1
[16] = tested on: HT-29; experiment: Growth inhibition of human HT-29 cells at 10 uM after 48 hrs by SRB assay relative to control; conditions: HT-29, 48 h, read-out: GI; summary of the method: as §1
[17] = tested on: SF-295; experiment: Growth inhibition of human SF295 cells at 10 uM after 48 hrs by SRB assay relative to control; conditions: SF-295, 48 h, read-out: GI; summary of the method: as §1
[18] = tested on: HOP-92; experiment: Growth inhibition of human HOP92 cells at 10 uM after 48 hrs by SRB assay relative to control; conditions: HOP-92, 48 h, read-out: GI; summary of the method: as §1
[19] = tested on: HCT-116; experiment: Growth inhibition of human HCT116 cells at 10 uM after 48 hrs by SRB assay relative to control; conditions: HCT-116, 48 h, read-out: GI; summary of the method: as §1
[20] = tested on: NCI/ADR-RES; experiment: Growth inhibition of human NCI/ADR-RES cells at 10 uM after 48 hrs by SRB assay relative to control; conditions: read-out: GI; summary of the method: as §1
[21] = tested on: NCI-H322M; experiment: Growth inhibition of human NCI-H322M cells at 10 uM after 48 hrs by SRB assay relative to control; conditions: read-out: GI; summary of the method: as §1
[22] = tested on: SK-MEL-5; experiment: Growth inhibition of human SK-MEL-5 cells at 10 uM after 48 hrs by SRB assay relative to control; conditions: SK-MEL-5, 48 h, read-out: GI; summary of the method: as §1
[23] = tested on: DU-145; experiment: Growth inhibition of human DU145 cells at 10 uM after 48 hrs by SRB assay relative to control; conditions: DU-145, 48 h, read-out: GI; summary of the method: as §1
[24] = tested on: OVCAR-3; experiment: Growth inhibition of human OVCAR3 cells at 10 uM after 48 hrs by SRB assay relative to control; conditions: OVCAR-3, 48 h, read-out: GI; summary of the method: as §1
[25] = tested on: SN12C; experiment: Growth inhibition of human SN12C cells at 10 uM after 48 hrs by SRB assay relative to control; conditions: read-out: GI; summary of the method: as §1
[26] = tested on: HL-60(TB); experiment: Growth inhibition of human HL-60(TB) cells at 10 uM after 48 hrs by SRB assay relative to control; conditions: HL-60, 48 h, read-out: GI
Summary of the method: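 Run at NCI under its standard single-dose protocol against a leukemia cell panel. Cells were exposed to 10 µM; growth was read by sulforhodamine B staining of cellular protein and expressed as % growth inhibition versus untreated control. Values above 100% mean the cell population fell below the starting count (cytocidal). Each value is the average of duplicates.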

[27] = tested on: COLO 205; experiment: Growth inhibition of human COLO205 cells at 10 uM after 48 hrs by SRB assay relative to control; conditions: COLO 205, 48 h, read-out: GI; summary of the method: as §1
[28] = tested on: Hs-578T; experiment: Growth inhibition of human Hs 578T cells at 10 uM after 48 hrs by SRB assay relative to control; conditions: read-out: GI; summary of the method: as §1
[29] = tested on: U-251; experiment: Growth inhibition of human U251 cells at 10 uM after 48 hrs by SRB assay relative to control; conditions: U-251, 48 h, read-out: GI; summary of the method: as §2
[30] = tested on: OVCAR-4; experiment: Growth inhibition of human OVCAR4 cells at 10 uM after 48 hrs by SRB assay relative to control; conditions: OVCAR-4, 48 h, read-out: GI; summary of the method: as §1
[31] = tested on: CAKI-1; experiment: Growth inhibition of human Caki1 cells at 10 uM after 48 hrs by SRB assay relative to control; conditions: CAKI-1, 48 h, read-out: GI; summary of the method: as §1
[32] = tested on: UO-31; experiment: Growth inhibition of human UO31 cells at 10 uM after 48 hrs by SRB assay relative to control; conditions: UO-31, 48 h, read-out: GI; summary of the method: as §2
[33] = tested on: UACC-62; experiment: Growth inhibition of human UACC62 cells at 10 uM after 48 hrs by SRB assay relative to control; conditions: UACC-62, 48 h, read-out: GI; summary of the method: as §2

SMILES | inhibition of growth at 10 µM [1] [%] | inhibition of growth at 10 µM [2] [%] | inhibition of growth at 10 µM [3] [%] | inhibition of growth at 10 µM [4] [%] | inhibition of growth at 10 µM [5] [%] | inhibition of growth at 10 µM [6] [%] | inhibition of growth at 10 µM [7] [%] | inhibition of growth at 10 µM [8] [%] | inhibition of growth at 10 µM [9] [%] | inhibition of growth at 10 µM [10] [%] | inhibition of growth at 10 µM [11] [%] | inhibition of growth at 10 µM [12] [%] | inhibition of growth at 10 µM [13] [%] | inhibition of growth at 10 µM [14] [%] | inhibition of growth at 10 µM [15] [%] | inhibition of growth at 10 µM [16] [%] | inhibition of growth at 10 µM [17] [%] | inhibition of growth at 10 µM [18] [%] | inhibition of growth at 10 µM [19] [%] | inhibition of growth at 10 µM [20] [%] | also measured
COc1ccc(C(=O)Nc2cccc(-c3cc(=O)c4c(OC)c(OC)c(OC)cc4o3)c2)cc1 | 72.5 | 27.5 | 30.4 | 32.4 | 33.5 | 79.4 | 29.7 | 31 | -4.69 | 35.4 | 42.5 | 81.2 | 46.1 | 33.7 | 46.6 | 53.3 | 40.4 | 93.3 | 52.2 | 39.8 | inhibition of growth at 10 µM [21]: 44.9%; inhibition of growth at 10 µM [22]: 49.8%; inhibition of growth at 10 µM [23]: 43.5%; inhibition of growth at 10 µM [24]: 33.2%; inhibition of growth at 10 µM [25]: 50%; inhibition of growth at 10 µM [26]: 55.2%; inhibition of growth at 10 µM [27]: 26.9%; inhibition of growth at 10 µM [28]: 57.1%; inhibition of growth at 10 µM [29]: 27.7%; inhibition of growth at 10 µM [30]: 38%; inhibition of growth at 10 µM [31]: 42.6%; inhibition of growth at 10 µM [32]: 73.5%; inhibition of growth at 10 µM [33]: 44.6%
COc1cc2oc(-c3cccc(NC(=O)c4ccc5c(c4)OCO5)c3)cc(=O)c2c(OC)c1OC | 112 | 45.6 | 46.7 | 32.6 | 56.4 | 82.6 | 46.9 | 44.9 | 22.7 | 54.4 | 47.1 | 154 | 53 | 43 | 23.6 | 70.6 | 46.1 | 106 | 64.5 | 42.4 | inhibition of growth at 10 µM [21]: 56.5%; inhibition of growth at 10 µM [22]: 83.6%; inhibition of growth at 10 µM [23]: 47.1%; inhibition of growth at 10 µM [24]: 47%; inhibition of growth at 10 µM [25]: 57.9%; inhibition of growth at 10 µM [26]: 65.4%; inhibition of growth at 10 µM [27]: 31.9%; inhibition of growth at 10 µM [28]: 54.8%; inhibition of growth at 10 µM [29]: 67.5%; inhibition of growth at 10 µM [30]: 41.9%; inhibition of growth at 10 µM [31]: 22.9%; inhibition of growth at 10 µM [32]: 75.8%; inhibition of growth at 10 µM [33]: 50%
COc1cc(NC(=O)c2cccc(-c3cc(=O)c4c(O)c(OC)c(OC)cc4o3)c2)cc(OC)c1OC | 41.9 | 88.3 | 34.6 | 67.8 | 50.6 | 45.5 | 34 | 22.6 | 33.9 | 50 | 65.1 | 73 | 29.6 | 48.3 | 49 | 37.2 | 38.5 | 43.9 | 55.2 | 50.6 | inhibition of growth at 10 µM [21]: 25.6%; inhibition of growth at 10 µM [22]: 60.8%; inhibition of growth at 10 µM [23]: 42.8%; inhibition of growth at 10 µM [24]: 76.2%; inhibition of growth at 10 µM [25]: 37%; inhibition of growth at 10 µM [26]: 22%; inhibition of growth at 10 µM [27]: 32.3%; inhibition of growth at 10 µM [28]: 104%; inhibition of growth at 10 µM [29]: 55.2%; inhibition of growth at 10 µM [30]: 41.4%; inhibition of growth at 10 µM [31]: 37.5%; inhibition of growth at 10 µM [32]: 65.7%; inhibition of growth at 10 µM [33]: 50.6%
